Results from article PMC9358981 (Journal of pharmacological and toxicological methods, 2021).
Entries after “also recorded” stand apart in the source; their conditions may differ. Like-named read-outs stand apart in the source and are kept apart here.

Legend:
[1] = molecular target: human S1R (Homo sapiens, UniProt Q99720); test: Radioligand competition binding with [3H]-; settings: for S2R/S1R ratio (Ki S2R / Ki S1R): selectivity for S1R over S2R, fold; for Pseudo-Hill slope at the S1R: competition with [3H]-(+)-pentazocine
Chain of human S1R (Q99720 whole entry): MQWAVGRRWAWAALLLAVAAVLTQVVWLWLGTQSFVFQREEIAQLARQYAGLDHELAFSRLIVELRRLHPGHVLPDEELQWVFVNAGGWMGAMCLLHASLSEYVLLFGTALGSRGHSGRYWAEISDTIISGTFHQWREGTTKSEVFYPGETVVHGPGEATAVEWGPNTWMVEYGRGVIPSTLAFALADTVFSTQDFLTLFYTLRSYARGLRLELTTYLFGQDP

[2] = molecular target: human S2R (Homo sapiens, UniProt Q5BJF2); test: Radioligand competition binding with [3H]-DTG at the S2R; settings: for Pseudo-Hill slope at the S2R: competition with [3H]-DTG
Chain of human S2R (Q5BJF2 whole entry): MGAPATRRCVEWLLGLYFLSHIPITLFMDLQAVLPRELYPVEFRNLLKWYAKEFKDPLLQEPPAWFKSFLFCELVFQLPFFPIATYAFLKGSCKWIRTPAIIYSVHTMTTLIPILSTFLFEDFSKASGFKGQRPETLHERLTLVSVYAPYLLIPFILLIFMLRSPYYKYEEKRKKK

[3] = system: MN9D cells; test: BDNF secretion via in situ ELISA; type: cell-based; settings: for Stimulation of BDNF secretion (in words) / Efficacy of BDNF secretion: 10 μM, MN9D cells; for Efficacy of BDNF secretion: normalized to the maximal response of 10 μM 4-PPBP
[4] = system: PC-6-15 cells; test: NGF induced neurite sprouting; type: cell-based, rat; settings: for Potentiation of NGF induced neurite sprouting: co-treated with 0.3 ng/mL NGF; for Potentiation of NGF induced neurite sprouting / Effect on neurite sprouting, ligand alone: 24 hours; for Effect on neurite sprouting, ligand alone: 0.5% serum
Method in brief: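 PC12-derived PC-6-15 cells overexpressing trkA, kept in RPMI1640 with 10% horse serum, 5% FBS and 0.1 mg/mL G418. Plated on type I collagen in 0.5% serum medium. Treated 24 hours in duplicate with vehicle (DMSO 1:1000 v/v), test compound, NGF (0.3–100 ng/mL concentration-response), or test compound plus 0.3 ng/mL NGF. Neurite length/cell was total traced neurite length divided by total cell count.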

[5] = system: MCF7-hS1R cells; test: Bradykinin; type: cell-based, human; settings: pre-treatment with sigma ligand
[6] = read-out: S1R affinity (Ki), displacement of 0.5 nM [3H]-(+)-pentazocine, MCF-7-S1R, mean ± SEM
[7] = 15 nM BD1063, Fractional Occupancy = [ligand]/([ligand]+Ki)

CCN(CC)CCOCCOC(=O)C(CC)(CC)c1ccccc1 [Oxeladin]
Ki [1]: 25 ± 4.3 nM | Ki [2]: 148 ± 64 nM

CCC(C(=O)OCCOCCN(CC)CC)c1ccccc1 (stereo not drawn) [Butamirate]
Ki [1]: 17.2 ± 1.7 nM | Ki [2]: 214 ± 41 nM | Stimulation of BDNF secretion (in words) [3]: completely abolished the BDNF secretion activity

CC(CN1c2ccccc2Sc2ccccc21)N(C)C (stereo not drawn) [Promethazine]
Emax at 10 µM ([3]; MN9D, read-out: Efficacy for BDNF secretion, % of the maximum response): 103% | Potentiation of NGF induced neurite sprouting [4]: neither 4-PPBP or promethazine enhanced NGF induced sprouting

CCN(CC)CCOCCOC(=O)C1(c2ccccc2)CCCC1 [Carbetapentane]
Ki [1]: 19.8 ± 2.3 nM | S2R/S1R ratio (Ki S2R / Ki S1R) [1]: 3 | Ki [2]: 55.7 ± 3.8 nM | Efficacy of BDNF secretion ([3]; 24 hrs, mean ± SEM): 0.73 ± 0.05 | Effect on neurite sprouting, ligand alone [4]: none of them had any effect | Potentiation of NGF induced neurite sprouting [4]: none of them had any effect

CCC(C/C=C/c1ccccc1)(c1ccccc1)N(C)CC1CC1 (single isomer, unassigned; (+)) [(+)-Igmesine]
Ki [1, 6]: 9.2 ± 2.2 nM | S2R/S1R ratio (Ki S2R / Ki S1R) [1]: 18 | Efficacy of BDNF secretion ([3]; 24 hrs, mean ± SEM): 0.42 ± 0.03 | Stimulation of BDNF secretion (in words) [3]: BDNF secreting activity | Reversal of the BDNF response by S1R-selective concentration of BD1063 ([3]; compound 10 μM + 15 nM BD1063, MN9D cells): could be reversed

COCCCC/C(=N\OCCN)c1ccc(C(F)(F)F)cc1 [fluvoxamine]
Effect on neurite sprouting, ligand alone [4]: none of them had any effect | Potentiation of NGF induced neurite sprouting [4]: none of them had any effect

c1ccc(CCCCN2CCC(c3ccccc3)CC2)cc1 [4-PPBP]
Pseudo-Hill slope at the S1R [1]: −3.1 | Pseudo-Hill slope at the S2R [2]: near unity | Secreted BDNF at maximal stimulation ([3]; 10 μM 4-PPBP, 24 hrs, mean ± SEM, n = 3–10, baseline 75.4 ± 6.9): 128.6 ± 12.8 pg/mL | Efficacy of BDNF secretion ([3]; 24 hrs, mean ± SEM): 1 | Stimulation of BDNF secretion (in words) [3]: robust BDNF secretion response | Effect of sigma ligand on the bradykinin calcium response [5]: no significant potentiation or suppression | Effect on neurite sprouting, ligand alone [4]: unable to stimulate neurite sprouting | Potentiation of NGF induced neurite sprouting [4]: neither 4-PPBP or promethazine enhanced NGF induced sprouting; also recorded: nor did it potentiate NGF induced sprouting

CCCN(CCC)CCc1ccc(OC)c(OCCc2ccccc2)c1 [NE-100]
Pseudo-Hill slope at the S1R [1]: −3.1 | Pseudo-Hill slope at the S2R [2]: near unity | Effect of sigma ligand on the bradykinin calcium response [5]: no significant potentiation or suppression

CCCCOCCOC(=O)C(c1ccccc1)N(CC)CC (stereo not drawn) [Cas# 1796909-31-3, 2-Butoxyethyl 2-(diethylamino)-2-phenylacetate]
Stimulation of BDNF secretion (in words) [3]: BDNF secreting activity

(+)-SKF10047
Effect of sigma ligand on the bradykinin calcium response [5]: no significant potentiation or suppression

CN1CCN(CCc2ccc(Cl)c(Cl)c2)CC1 [BD1063]
Calculated S1R occupancy [1, 7]: 74% | Pseudo-Hill slope at the S1R [1]: equal to unity | Ki [1, 6]: 5.6 ± 0.5 nM | S2R/S1R ratio (Ki S2R / Ki S1R) [1]: 38 | Calculated S2R occupancy [2, 7]: 7% | Pseudo-Hill slope at the S2R [2]: near unity | Effect of sigma ligand on the bradykinin calcium response [5]: no significant potentiation or suppression

O=C(OCCN1CCOCC1)C1(c2ccccc2)CCCCC1 [PRE-084]
Pseudo-Hill slope at the S1R [1]: −0.98 | Pseudo-Hill slope at the S2R [2]: near unity | Stimulation of BDNF secretion (in words) [3]: no effect; also recorded: failed to stimulate BDNF secretion; also recorded: no activity | Effect of sigma ligand on the bradykinin calcium response [5]: no significant potentiation or suppression | Effect on neurite sprouting, ligand alone [4]: none of them had any effect | Potentiation of NGF induced neurite sprouting [4]: none of them had any effect

COc1cc2c(cc1OC)C(=O)C(CC1CCN(Cc3ccccc3)CC1)C2 (stereo not drawn) [Donepezil]
Stimulation of BDNF secretion (in words) [3]: BDNF secreting activity

B1: NGF: nerve growth factor (βNGF, EMD Millipore) (protein, UniProt P01139 122-241, looked up)
Beta-nerve growth factor: SSTHPVFHMGEFSVCDSVSVWVGDKTTATDIKGKEVTVLAEVNINNSVFRQYFFETKCRASNPVESGCRGIDSKHWNSYCTTTHTFVKALTTDEKQAAWRFIRIDTACVCVLSRKATRRG
modifications: beta-NGF
Lowest concentration tested that induced neurite sprouting ([4]; 0.3 to 100 ng/mL tested): 0.3 ng/mL
